Test results as given in ChEMBL document CHEMBL1129303, “Potent human immunodeficiency virus type 1 protease inhibitors that utilize noncoded D-amino acids as P2/P3 ligands” (J Med Chem, 1996).
“And” between values parts separate entries of the source, which are not always exact repeats. Equal values may be shown once.

Assays:
CCRF-CEM [1] = experiment: Antiviral activity against CEM cells; type: functional, cell-based; conditions: Homo sapiens
MT2 = experiment: Antiviral activity against MT-2 cells; type: functional, cell-based; conditions: Homo sapiens
[2] = molecular target: Human immunodeficiency virus type 1 protease (Human immunodeficiency virus 1, UniProt Q72874); experiment: Inhibitory activity against HIV-1 protease
[3] = Maximum plasma concentration in rat upon oral administration of 40 mg/kg; type: ADME, organism-based; design: dose 40 mg/kg, route oral
Outline: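 Fasted (16-18 h) Harlan Sprague-Dawley rats, jugular cannula implanted ≥48 h earlier, gavaged 40 mg/kg in acacia/Tween emulsion, n=2. Plasma from 0-4 h blood draws diluted 1:49 and assayed by HIV protease cleavage of FITC-labelled peptide (5 h, 37 °C, MES pH 5.5) with HPLC quantitation. Inhibitory activity read against a standard curve of parent compound; Cmax is the peak.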

CCRF-CEM [4] = experiment: In vitro inhibitory activity against replication of HIV type-1 virus in CEM cells; type: functional, cell-based; conditions: Homo sapiens

SMILES | IC50 (CCRF-CEM [1]) | IC50 (MT2) | IC50 [2] | Cmax [3] | IC50 (CCRF-CEM [4])
CC(C)(C)NC(=O)c1ccccc1C[C@@H](O)[C@H](Cc1ccccc1)NC(=O)[C@H](CSc1ccc2ccccc2n1)NS(C)(=O)=O | 5400 nM | 6440 nM | 60 nM | – | –
CC(C)(C)NC(=O)c1ccccc1C[C@@H](O)[C@H](Cc1ccccc1)NC(=O)[C@H](CSc1ccccc1)NS(C)(=O)=O | 4370 nM | 2750 nM | 44 nM | – | –
CC(C)(C)NC(=O)c1ccccc1C[C@@H](O)[C@H](Cc1ccccc1)NC(=O)[C@@H](N)CC(=O)OCc1ccccc1 | – | – | > 1000 nM | – | –
CC(=O)N[C@@H](CSc1ccccc1)C(=O)N[C@@H](Cc1ccccc1)[C@H](O)Cc1ccccc1C(=O)NC(C)(C)C | 5400 nM | 11300 nM | 220 nM | – | –
CC(C)(C)NC(=O)c1ccccc1C[C@@H](O)[C@H](Cc1ccccc1)NC(=O)[C@H](CSc1ccc2ccccc2c1)NS(C)(=O)=O | 530 nM | 800 nM | 1.8 nM | – | –
CC(C)(C)NC(=O)c1ccccc1C[C@@H](O)[C@H](Cc1ccccc1)NC(=O)[C@H](C[S+]([O-])c1cccc2ccccc12)NS(C)(=O)=O (stereo partly drawn) | < 0.5 nM | 6 nM | 0.45 nM | < 250 ng/mL | 0.8 nM
CC(C)(C)NC(=O)c1ccccc1C[C@@H](O)[C@H](Cc1ccccc1)NC(=O)[C@H](C[S+]([O-])c1ccccc1)NS(C)(=O)=O (stereo partly drawn) | 100 nM | 500 nM | 1.9 nM | – | –
CCCC(=O)N[C@@H](CC(=O)OCc1ccccc1)C(=O)N[C@@H](Cc1ccccc1)[C@H](O)Cc1ccccc1C(=O)NC(C)(C)C | 8700 nM | 24200 nM | 323 nM | – | –
CC(C)(C)NC(=O)c1ccccc1C[C@@H](O)[C@H](Cc1ccccc1)NC(=O)[C@H](CS(=O)(=O)c1cccc2ccccc12)NS(C)(=O)=O | < 0.5 nM | 8.8 nM | 0.44 nM | – | 49 nM
COc1ccc(SC[C@H](NS(C)(=O)=O)C(=O)N[C@@H](Cc2ccccc2)[C@H](O)Cc2ccccc2C(=O)NC(C)(C)C)cc1 | 1800 nM | 1910 nM | 16 nM | – | –
CC(C)(C)NC(=O)c1ccccc1C[C@@H](O)[C@H](Cc1ccccc1)NC(=O)[C@H](C[S+]([O-])c1ccc(F)cc1)NS(C)(=O)=O (stereo partly drawn) | 165 nM | 900 nM | 0.38 nM | 2200 ng/mL | –
CC(C)(C)NC(=O)c1ccccc1C[C@@H](O)[C@H](Cc1ccccc1)NC(=O)[C@H](CSc1ccccn1)NS(C)(=O)=O | – | – | 910 nM | – | –
CC(C)(C)NC(=O)c1ccccc1C[C@@H](O)[C@H](Cc1ccccc1)NC(=O)[C@H](CSc1ccc(F)cc1)NS(C)(=O)=O | 2130 nM | 2880 nM | 4.4 nM | – | –
CC(C)(C)NC(=O)c1ccccc1C[C@@H](O)[C@H](Cc1ccccc1)NC(=O)[C@H](CS(=O)(=O)c1ccc2ccccc2n1)NS(C)(=O)=O | < 0.5 nM | 5 nM | 0.3 nM | < 100 ng/mL | 12 nM
COc1ccc(S(=O)(=O)C[C@H](NS(C)(=O)=O)C(=O)N[C@@H](Cc2ccccc2)[C@H](O)Cc2ccccc2C(=O)NC(C)(C)C)cc1 | 54 nM | 150 nM | 2.4 nM | < 300 ng/mL | 107 nM
CCC(=O)N[C@@H](CC(=O)OCc1ccccc1)C(=O)N[C@@H](Cc1ccccc1)[C@H](O)Cc1ccccc1C(=O)NC(C)(C)C | 5200 nM | 9880 nM | 73 nM | – | –
CC(C)(C)NC(=O)c1ccccc1C[C@@H](O)[C@H](Cc1ccccc1)NC(=O)[C@H](CS(=O)(=O)c1ccccc1)NS(C)(=O)=O | 72 nM | 176 nM | 5.7 nM | < 300 ng/mL | 83 nM
CC(=O)N[C@@H](C[S+]([O-])c1ccc2ccccc2n1)C(=O)N[C@@H](Cc1ccccc1)[C@H](O)Cc1ccccc1C(=O)NC(C)(C)C (stereo partly drawn) | 72 nM | 180 nM | 0.25 nM | – | –

SMILES | IC50 (CCRF-CEM [1]) | IC50 (MT2) | IC50 [2] | Cmax [3] | IC50 (CCRF-CEM [4])
CC(C)(C)NC(=O)c1ccccc1C[C@@H](O)[C@H](Cc1ccccc1)NC(=O)[C@H](C[S+]([O-])c1ccc2ccccc2c1)NS(C)(=O)=O (stereo partly drawn) | < 0.5 nM | 4.3 nM | 3.5 nM | 330 ng/mL | 6.7 nM
CC(C)(C)NC(=O)c1ccccc1C[C@@H](O)[C@H](Cc1ccccc1)NC(=O)[C@H](CS(=O)(=O)Cc1ccccc1)NS(C)(=O)=O | 800 nM | 730 nM | 19.4 nM | – | –
CC(C)(C)NC(=O)c1ccccc1C[C@@H](O)[C@H](Cc1ccccc1)NC(=O)[C@H](CS(=O)(=O)c1ccccn1)NS(C)(=O)=O | – | – | 22 nM | – | –
CC(C)(C)NC(=O)c1ccccc1C[C@@H](O)[C@H](Cc1ccccc1)NC(=O)[C@H](C[S+]([O-])c1ccccn1)NS(C)(=O)=O (stereo partly drawn) | 330 nM | 770 nM | 19.3 nM and 7.9 nM | < 200 ng/mL | 474 nM
CC(C)(C)NC(=O)c1ccccc1C[C@@H](O)[C@H](Cc1ccccc1)NC(=O)[C@H](CS(=O)(=O)c1ccc(Cl)cc1)NS(C)(=O)=O | 138 nM | 24 nM | 0.34 nM | < 300 ng/mL | 16 nM
CC(C)(C)NC(=O)c1ccccc1C[C@@H](O)[C@H](Cc1ccccc1)NC(=O)[C@H](CS(=O)(=O)c1ccc(C(F)(F)F)cc1)NS(C)(=O)=O | 204 nM | 450 nM | 2 nM | < 300 ng/mL | 646 nM
CC(=O)N[C@@H](CS(=O)(=O)c1ccc2ccccc2n1)C(=O)N[C@@H](Cc1ccccc1)[C@H](O)Cc1ccccc1C(=O)NC(C)(C)C | – | – | 0.28 nM | – | 59 nM
CC(C)(C)NC(=O)c1ccccc1C[C@@H](O)[C@H](Cc1ccccc1)NC(=O)C(CS(=O)(=O)c1ccc2ccccc2n1)NS(C)(=O)=O (stereo partly drawn) | 2060 nM | 3030 nM | 2.8 nM | – | 5780 nM
Cn1nnnc1SC[C@H](NS(C)(=O)=O)C(=O)N[C@@H](Cc1ccccc1)[C@H](O)Cc1ccccc1C(=O)NC(C)(C)C | 6680 nM | 9260 nM | 17.5 nM | – | –
CC(=O)N[C@@H](CS(=O)(=O)c1ccccc1)C(=O)N[C@@H](Cc1ccccc1)[C@H](O)Cc1ccccc1C(=O)NC(C)(C)C | 815 nM | 820 nM | 20 nM | – | –
CC(=O)N[C@@H](CSc1ccc2ccccc2n1)C(=O)N[C@@H](Cc1ccccc1)[C@H](O)Cc1ccccc1C(=O)NC(C)(C)C | – | – | 14.7 nM | – | –
CC(=O)N[C@@H](CS(=O)(=O)c1ccc2ccccc2c1)C(=O)N[C@@H](Cc1ccccc1)[C@H](O)Cc1ccccc1C(=O)NC(C)(C)C | 11 nM | 31 nM | 0.32 nM | < 100 ng/mL | –
CC(C)(C)NC(=O)c1ccccc1C[C@@H](O)[C@H](Cc1ccccc1)NC(=O)[C@H](CSc1ccc(C(F)(F)F)cc1)NS(C)(=O)=O | 2930 nM | 5910 nM | 170 nM | – | –
CC(C)(C)NC(=O)c1ccccc1C[C@@H](O)[C@H](Cc1ccccc1)NC(=O)[C@H](CS(=O)(=O)c1ccc(F)cc1)NS(C)(=O)=O | 59 nM | 440 nM | 0.77 nM | < 300 ng/mL | 32 nM
Cn1nnnc1[S+]([O-])C[C@H](NS(C)(=O)=O)C(=O)N[C@@H](Cc1ccccc1)[C@H](O)Cc1ccccc1C(=O)NC(C)(C)C (stereo partly drawn) | – | – | 2.1 nM | 490 ng/mL | 5010 nM
CC(C)(C)NC(=O)c1ccccc1C[C@@H](O)[C@H](Cc1ccccc1)NC(=O)[C@H](CSc1cccc2ccccc12)NS(C)(=O)=O | 270 nM | 760 nM | 1.2 nM | – | 323 nM
CC(C)(C)NC(=O)c1ccccc1C[C@@H](O)[C@H](Cc1ccccc1)NC(=O)[C@H](C[S+]([O-])c1ccc(C(F)(F)F)cc1)NS(C)(=O)=O (stereo partly drawn) | 53 nM | 116 nM | 2.3 nM | < 200 ng/mL | –
CC(C)(C)NC(=O)c1ccccc1C[C@@H](O)[C@H](Cc1ccccc1)NC(=O)[C@H](CSCc1ccccc1)NS(C)(=O)=O | 1650 nM | 926 nM | 14.7 nM | – | –
